MPTP block: inhibitors of mitochondrial permeability transition pore | isolated mouse mitochondria, Ca2+ swelling absorbance, 30 min | inhibition, % at 10 µM | actives 1.4% (n = 360,000) | AID 602449;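 active = inhibition of 50% or more, scaled per plate between neutral and stimulator controls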;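 also: 0% = DMSO wells given calcium and 100% = 1 mM EGTA wells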
WT yeast gro inh: growth inhibition of WT yeast, mitochondrial fusion screen; mitochondrial fusion phenotypic screen, WT strain; inhibition, % at 10 µM; actives 2.1% (n = 190,000); AID 1362; in the data active = inhibition above about 58%; tested in S. cerevisiae
Tb MetRS inh: blocks T. brucei methionyl-tRNA synthetase activity | inhibition, % at 11.9 µM | actives 0.4% (n = 360,000) | purified T. brucei MetRS, ATP depletion, Kinase-Glo luminescence;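 active = inhibition above a per-plate cutoff of the control wells' mean inhibition plus 3 SD, cut at about 5.5% in these data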;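 also: 0% = DMSO wells median and 100% = median of wells with control inhibitor compound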
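Assay system: T. brucei methionyl-tRNA synthetase, purified | Medium: HEPES buffer with MgCl2, KCl, DTT, spermine, BSA, pyrophosphatase | Compound: 11.9 µM single point | Incubation: 15 min enzyme-compound preincubation, 2 h reaction, 10 min detection, 25 °C | Measured by: Kinase-Glo luciferase luminescence reporting remaining unconsumed ATP | Measure: % inhibition normalized to control-well medians | Replication: Singlicate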
NR3A LBD binder: modulates the human NR3A ligand-binding domain. NR3A LBD differential scanning fluorimetry, Tm shift; 0% = protein alone, 100% = glycine-bound protein. Tm shift relative to glycine control, % at 25 µM. actives 2.5% (n = 340,000);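 active = melting temperature shift of at least 10% of the positive control shift, at one fixed dose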
CHOP inh: CHOP inhibition in unfolded protein response; actives 3.8% (n = 220,000); AID 2732; inhibition, % at 10 µM; CHO-K1 CHOP-promoter luciferase, tunicamycin-induced, 15-18 h;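 active = compounds that reduced the stress-induced luciferase reporter signal by more than about 70% of percent inhibition, limit read from the data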;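 also: 0% = tunicamycin plus vehicle and 100% = wells without tunicamycin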
EBV gp42 inh: blocks Epstein-Barr virus glycoprotein 42 binding; inhibition, % (tested at 21.74 µM); actives 0.42% (n = 220,000); Fluorescence polarization binding assay, mP read-out; in the data active = inhibition above about 50%
Target sequence (Q1HVG2 whole entry, looked up): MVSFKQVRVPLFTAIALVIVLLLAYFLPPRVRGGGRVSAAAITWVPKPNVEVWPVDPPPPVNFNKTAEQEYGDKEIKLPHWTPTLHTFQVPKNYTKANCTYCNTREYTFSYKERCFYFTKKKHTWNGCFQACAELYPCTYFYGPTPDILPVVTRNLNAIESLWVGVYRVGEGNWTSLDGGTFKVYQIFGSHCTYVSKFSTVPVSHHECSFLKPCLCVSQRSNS
* = called active by the depositor; · = no result shown. Only some compounds are listed: those with a hit (about 6.4% of all), similar ones and a draw of the others.

SMILES | MPTP block | WT yeast gro inh | Tb MetRS inh | NR3A LBD binder | CHOP inh | EBV gp42 inh
CC(Cl)C(=O)NC(=O)NC12CC3CC(CC(C3)C1)C2 (configuration not stated) | 0 | -8 | 0 | 0 | 12 | -10
COc1cccc(NC(=S)N(Cc2cccc(Br)c2)CC2CCC(C(=O)O)CC2)c1 (configuration not stated) | -1 | 0 | -1 | 17* | -1 | -13
Cc1c(C=O)c2ccccn2c1C(=O)c1ccccc1 | -3 | -21 | -1 | -1 | 72* | -12
Cc1ccccc1CSCC(=O)c1c(N)n(CC(C)C)c(=O)n(C)c1=O | 0 | 8 | -1 | -13 | 81* | -16
Cc1ccc(OCC(=O)Nc2cccc(-c3nnc(-c4ccccc4)o3)c2)cc1 | 3 | 41 | -1 | 0 | 52 | -14
Fc1ccc(-c2csc(Nc3ccccn3)n2)cc1 | 0 | · | 0 | -3 | · | ·
CCN(CC)c1nc2c(c(=O)[nH]c(=O)n2C)n1CCCc1ccccc1 | 2 | · | -1 | -1 | · | ·
C/C(=N\NC(=S)NCc1ccccc1)c1ccc(Br)cc1 | 5 | 71* | 0 | -7 | -6 | -5
CN(C)c1nc(OCc2ccccc2)c2ncc(=O)[nH]c2n1 | 4 | · | 0 | -1 | · | ·
COc1cc(/C=C2/NC(=O)NC2=O)cc(Br)c1OCc1cccc(C(=O)O)c1 | -1 | -12 | 1 | 0 | 5 | -4
Cc1cccc(OCCCCCn2ccnc2)c1C | 18 | 67* | -1 | 1 | 49 | -24
Cc1cc(Br)ccc1NC(=O)CNC(=O)Cn1ncc(Cl)c(Cl)c1=O | -1 | 3 | 0 | 0 | 106* | -25
O=C(CN1CCOCC1)Nc1ccc(Cl)c(Cl)c1 | 0 | · | -1 | -3 | · | ·
COc1ccc(NCc2nnc(SCC(=O)Nc3nc(-c4ccccc4)cs3)n2-c2ccccc2)cc1 | 1 | -5 | 0 | 12* | 55 | 15
O=C(Nc1ccc2ccccc2c1)c1cccc(F)c1 | 2 | · | 0 | 20* | -6 | 3
CC(C)(C)N1C(=O)c2ccccc2NC(=O)N1Cc1ccccc1 | -1 | -3 | 0 | 3 | -10 | -12
CN(C(=O)CSc1ncn[nH]1)C1(C#N)CCCCC1 | 0 | · | 0 | 0 | · | ·
O=C(N/N=C/c1ccc([N+](=O)[O-])o1)c1ccc2c(c1)OCO2 | 1 | · | 0 | -1 | · | ·
CCSC1=NC(C)(C)C=C(/C=C/c2ccc(Cl)cc2Cl)N1 | -2 | 60* | 1 | -5 | 35 | -12
O=C(NC1CCCC1)C(c1ccc(F)cc1)N(Cc1ccc(F)cc1)C(=O)CCl (configuration not stated) | 0 | -6 | -1 | 0 | 92* | -6
COc1ccc(Br)cc1CNC(=O)CCc1nc(-c2ccc(C)cc2)no1 | -3 | 1 | -1 | -24 | 76* | -26
Cc1ccc(N2C(=O)C(Cl)=C(NCCO)C2=O)c(C)c1 | 2 | 5 | -1 | 361* | 45 | -16
O=C(CC1SC(=Nc2ccccc2)N(CCc2c[nH]c3ccccc23)C1=O)Nc1ccccc1F (configuration not stated) | 0 | 39 | -1 | 21* | 38 | -33
COc1ccccc1Cn1c(-c2ccccc2OC)nc2ccccc21 | 0 | 72* | 0 | -2 | 6 | 7
O=C1N/C(=N\N=C\c2ccccn2)SC1Cc1cccc(SC(F)F)c1 (configuration not stated) | 1 | 10 | -1 | -5 | 51 | -8
SMILES | MPTP block | WT yeast gro inh | Tb MetRS inh | NR3A LBD binder | CHOP inh | EBV gp42 inh
CCNC(=O)C1CCCN(C(=O)c2cccc(OC(F)(F)F)c2)CC1 (configuration not stated) | -2 | · | 0 | · | · | ·
CC1CCCCN1C(=O)/C(=C\c1ccccc1)c1ccccc1 (configuration not stated) | 1 | · | 0 | -3 | 88* | -6
O=C(CSc1nnc(-c2ccccc2)n1-c1ccc(Cl)cc1)NC1CCS(=O)(=O)C1 (configuration not stated) | 1 | -11 | 0 | -3 | 7 | -7
C(=N\NC1=Nc2cccc3cccc1c23)/c1ccccn1 | 4 | 68* | 0 | -16 | 66 | -69
O=C(Nc1nc(-c2cccc3ccccc23)cs1)c1cnccn1 | 1 | -20 | 0 | -2 | 93* | 3
COc1ccc(S(=O)(=O)NNC(=O)c2sccc2-n2cccc2)cc1 | 0 | -5 | 0 | -1 | 1 | -3
O=C(OCC(=O)N1CCN(C(=O)c2ccco2)CC1)c1cc(-c2ccc(Cl)c(Cl)c2Cl)nc2ccccc12 | 2 | 9 | -1 | -2 | 14 | -14
CN1CCN(c2ccc(S(=O)(=O)N3CCCCC3)cc2NC(=O)/C=C/c2ccc(Cl)c([N+](=O)[O-])c2)CC1 | 3 | · | 0 | -6 | · | ·
CC(NC(=O)c1ccc(N(C)C)cc1)C1CC2CCC1C2 (configuration not stated) | -3 | 6 | -2 | 3 | 79* | -16
Cc1ccc(-n2c(CCc3ccccc3)nnc2SCC(=O)NCc2ccccc2)cc1C | 2 | -5 | -1 | 1 | 85* | 3
O=C1CCc2cc(S(=O)(=O)NC3CCCCC3)cc3c2N1CC3 | -2 | · | 0 | 3 | · | ·
O=C(O)c1ccc(COc2ccccc2[N+](=O)[O-])o1 | 1 | -13 | 0 | 0 | -5 | -6
CC(C)C(N)c1csc(NC(=O)Nc2cccc(C(F)(F)F)c2)n1 (configuration not stated) | 5 | · | 0 | · | · | ·
CCOc1ccc(NC(=S)Nc2ccc(OCc3ccccc3)cc2)cc1 | 0 | -1 | -1 | 8 | 4 | -15
CN(C)NC(=S)Nc1cccc(C(F)(F)F)c1 | -2 | · | 0 | 0 | 20 | -13
COc1ccc2c(Cl)c(C(=O)N/N=C/c3ccncc3)sc2c1 | 0 | · | -1 | -5 | · | ·
Nc1cc(-c2ccc(Br)cc2)nn1S(=O)(=O)c1cccc2nsnc12 | 2 | 37 | 2 | 0 | 86* | -4
CN1C(=O)/C(=N\OC(=O)c2cccc3ccccc23)c2ccccc21 | 1 | -5 | -1 | -1 | 95* | 2
O=C1CC(c2cccc([N+](=O)[O-])c2)c2ccc3ccccc3c2N1 (configuration not stated) | 7 | 54 | -1 | -8 | 45 | -11
CC(=O)OCCN1C(=O)c2cccnc2C1=O | -6 | 7 | -1 | 13* | -16 | -26
CC(=O)N1N=C(c2cccc(Cl)c2)OC1c1cccc([N+](=O)[O-])c1 (configuration not stated) | -4 | 23 | 0 | 5 | 20 | 5
C[C@@H]1C(c2cccc(Cl)c2)=NN(c2ccc(Br)cc2)[C@H]1C(=O)N1CCOC1=O | 2 | · | -1 | 21* | · | ·
Nc1ccc(OCc2ccccc2)cc1[N+](=O)[O-] | 2 | · | 0 | -4 | · | ·

Screening data from PubChem.
